# Screening data: PubChem, The Scripps Research Institute Molecular Screening Center
# Most compounds without a hit are left out; they make up all but 4.5% or so of the library.
# OX1R antag-1 = antagonists of human orexin 1 receptor (OX1R) | Orexin/Hypocretin receptor type 1 (Homo sapiens), O43613 | OX1R-expressing cells, FRET antagonist read-out | inhibition, % at 6.6 µM | 1.8% of 330,000 active; in the data active = inhibition mostly above about 38%, no sharp cut-off; inactive = mostly below about 40%;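 also: 0% = agonist challenge alone and 100% = reference antagonist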
# TAAR1 agonist = human TAAR1 agonists, primary screen, Fluo-8 calcium fluorescence, CHO RD-HGA16 cells; 0.99% of 360,000 active; activation, % at 3 µM; Trace amine-associated receptor 1 (Homo sapiens), Q96RJ0; AID 624467, 2012; vehicle wells 0%, saturating PEA agonist 100%;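 active = activation above the mean activation of all test compounds in the run plus 3 SD, cut at about 38% in these data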
# Target sequence (Q96RJ0 whole entry, looked up): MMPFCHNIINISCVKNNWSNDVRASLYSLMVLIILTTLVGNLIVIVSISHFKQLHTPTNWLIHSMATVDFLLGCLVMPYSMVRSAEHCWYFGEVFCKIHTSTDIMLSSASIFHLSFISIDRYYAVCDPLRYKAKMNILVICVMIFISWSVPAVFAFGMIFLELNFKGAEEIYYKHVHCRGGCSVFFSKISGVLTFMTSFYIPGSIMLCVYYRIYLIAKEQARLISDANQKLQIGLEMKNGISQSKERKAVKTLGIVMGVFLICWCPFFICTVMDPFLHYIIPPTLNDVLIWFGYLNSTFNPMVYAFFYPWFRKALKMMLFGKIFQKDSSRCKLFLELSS
#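 Assay system – CHO-derived RD-HGA16 cells with stable Gα16 and human TAAR1 · Compound dosing – one-point dosing at 3 µM (nominal) · Incubation – 17-24 h seeding, 75 min 37 °C dye, 30 min RT · Measured by – kinetic Fluo-8 calcium fluorescence · Control set – DMSO vehicle as 0%, PEA at EC100 as 100% · Repeats – single well for each compound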
# OX1R antag-2 = OX1R (HCRTR1) antagonists, primary screen, fluorescence, CHO/OX1R cells, Fluo-8 calcium, orexin A; inhibition, % at 5 µM; AID 434989, 2010; 0.43% of 330,000 active; Fluo-8 calcium fluorescence;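 active = inhibition above its plate's threshold, mean inhibition of all tested compounds on the plate plus 3 SD, cut at about 37% in these data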;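 also: 0% = orexin A challenge wells and 100% = SB-334867-A antagonist wells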
# TAAR1 antagonist = human TAAR1 antagonists, primary screen, Fluo-8 calcium fluorescence, CHO RD-HGA16 cells | 1.5% of 360,000 active | Trace amine-associated receptor 1 (Homo sapiens), Q96RJ0 | AID 624466, 2012 | inhibition, % at 3 µM | antagonist;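 active = inhibition above a per-plate cutoff, the mean inhibition of test compounds on that plate plus 3 SD, cut at about 49% in these data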;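 also: 0% = DMSO plus EC80 beta-PEA response and 100% = DMSO alone without agonist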
#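 Test system – hTAAR1-expressing CHO RD-HGA16 cells, Gα16-coupled · Also added – β-PEA at EC80 concentration, post-compound challenge · Compound – 3 µM, single point · Incubation – dye loading 75 min at 37 °C, then 30 min room temperature · Measured by – Fluo-8 intracellular calcium dye fluorescence, real-time kinetic reads · Benchmarks – vehicle and agonist controls · Replicates – singlicate, one well per test compound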
# GPR7 antag = GPR7 receptor antagonists, primary screen, cell-based, fluorescence, single concentration | Neuropeptides B/W receptor type 1 (Homo sapiens), P48145 | 1.1% of 290,000 active | GPR7-expressing cells, fluorescence antagonist assay | AID 1861, 2009 | inhibition, % at 4.4 µM; in the data active = inhibition above about 16%, passing the limit was not always enough;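 also: cells stimulated with the agonist NPW; 0% = agonist with vehicle and 100% = vehicle without agonist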
# Target sequence (P48145 whole entry, looked up): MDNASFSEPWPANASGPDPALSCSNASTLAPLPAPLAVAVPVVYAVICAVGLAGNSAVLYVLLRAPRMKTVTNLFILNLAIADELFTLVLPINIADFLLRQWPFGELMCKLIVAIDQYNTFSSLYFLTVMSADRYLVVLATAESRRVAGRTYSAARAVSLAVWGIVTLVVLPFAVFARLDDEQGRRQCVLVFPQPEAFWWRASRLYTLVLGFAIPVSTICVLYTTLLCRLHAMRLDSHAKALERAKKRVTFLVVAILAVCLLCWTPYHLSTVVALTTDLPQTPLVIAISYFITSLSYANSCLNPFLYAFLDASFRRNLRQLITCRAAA
# CHO parental Ca = ATP-evoked calcium signal inhibitors, parental CHO, primary screen, counter-screen for OX1R antagonist project, cell-based, fluorescence, Fluo-8 calcium dye | inhibition, % at 5.6 µM | parental CHO-K1, ATP-induced calcium, Fluo-8 fluorescence | AID 463079, 2010 | 0.63% of 330,000 active;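 active = inhibition above that plate's mean sample inhibition plus 3 SD, cut at about 26% in these data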;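 also: 0% = ATP-challenged DMSO wells and 100% = DMSO wells without ATP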
#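 Test system: parental CHO cells; detection: calcium-sensitive Fluo-8 fluorescence; evaluation: percent inhibition of calcium signal; also added: ATP as calcium-mobilizing challenge; repeats: one well per compound; control set: ATP-challenged DMSO wells low, unchallenged DMSO wells high; compound: single nominal dose of 5.6 µM per compound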
# OX1R Fluo8 conf = OX1R (HCRTR1) antagonists, confirmation, fluorescence, CHO/OX1R cells, Fluo-8 calcium, orexin A | 38% of 1,100 active | shares compounds with OX1R antag-2 | orexin A calcium Fluo-8 fluorescence | inhibition, % at 5 µM; in the data active = inhibition above about 29%;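 also: 0% = agonist challenge alone and 100% = reference antagonist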
# CHO Ca triplic = ATP-evoked calcium inhibition in parental CHO, counter-screen for OX1R antagonist project, cell-based, fluorescence, CHO-K1, triplicate | shares compounds with OX1R antag-2 | ATP-induced calcium, Fluo-8 fluorescence | inhibition, % at 5.6 µM | 9.3% of 1,100 active | AID 492965, 2010;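 active = inhibition above a per-plate limit, the mean inhibition of that plate's test compounds plus 3 SD, cut at about 25% in these data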;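 also: 0% = ATP challenge with DMSO and 100% = DMSO without ATP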
# OX1R HTRF confirm = OX1R (HCRTR1) antagonists, confirmation, cell-based, HTRF; shares compounds with OX1R antag-1; OX1R-expressing cells, HTRF antagonist assay; inhibition, % at 6.6 µM; 49% of 1,800 active; AID 492964, 2010; in the data active = inhibition above about 55%;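 also: CHO cells expressing OX1R stimulated with orexin A at about EC80; 0% = agonist challenge alone and 100% = reference antagonist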
# CHO-K1 HTRF cnt = signal inhibition in parental CHO-K1 cells, counter-screen for OX1R antagonist project, cell-based, HTRF; shares compounds with OX1R antag-1; HTRF counterscreen; inhibition, % at 6.6 µM; 48% of 1,800 active; in the data active = inhibition above about 17%;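 also: 0% = agonist challenge with vehicle and 100% = vehicle alone without agonist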
# TAAR1 nonsel count = nonselective antagonists in TAAR1 counter-screen cells, counter-screen for hTAAR1 antagonist project, cell-based, fluorescence, calcium | AID 651780, 2012 | 77% of 2,400 active | counterscreen cell line, antagonist mode | shares compounds with TAAR1 antagonist | inhibition, % at 3 µM; in the data active = inhibition above about 22%;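 also: CHO-Ga16 host cells stimulated with ATP at an EC80 level; 0% = agonist EC80 plus vehicle and 100% = vehicle without agonist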
# TAAR1 antag conf = human TAAR1 antagonists, retest of hits, confirmation, cell-based, fluorescence | TAAR1-expressing cells, fluorescence antagonist read-out | AID 651785, 2012 | shares compounds with TAAR1 antagonist | 40% of 2,400 active | inhibition, % at 3 µM; in the data active = inhibition above about 49%;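 also: CHO-Ga16 host cells challenged with agonist PEA near its EC80; 0% = agonist at EC80 plus vehicle and 100% = vehicle with no agonist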
# Ga16 ag counter-1 = calcium activation in Ga16-expressing cells, counter-screen for TAAR1 antagonist project, cell-based, fluorescence. shares compounds with TAAR1 antagonist. agonist counterscreen. activation, % at 3 µM. 18% of 2,400 active. AID 651953, 2012; in the data active = activation above about 12%;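 also: 0% = vehicle wells and 100% = saturating stimulus response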
# TAAR1 ag count = TAAR1 activation by candidate antagonists – cell-based, fluorescence, counter-screen for TAAR1 antagonist project | shares compounds with TAAR1 antagonist | hTAAR1 cell line, agonist mode | activation, % at 3 µM | 2% of 2,400 active | AID 651955, 2012; in the data active = activation above about 37%;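 also: CHO cells stably expressing TAAR1 with calcium dye readout; 0% = DMSO vehicle and 100% = full agonist response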
# TAAR1 ag conf = human TAAR1 agonists, retest of hits, confirmation, Fluo-8 calcium fluorescence, CHO RD-HGA16 cells | AID 651783, 2012 | scaled: DMSO 0%, maximal phenethylamine 100% | 82% of 2,400 active | activation, % at 3 µM | shares compounds with TAAR1 agonist;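 active = activation above a cutoff set at the run's mean compound activation plus 3 SD, cut at about 39% in these data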
# Ga16 ag counter-2 = nonselective calcium mobilization agonists, CHO-Ga16 cells, counter-screen for hTAAR1 agonist project, cell-based, fluorescence, CHO-Ga16 parental line; shares compounds with TAAR1 agonist; Fluo-8 calcium fluorescence; normalized to maximal ATP response, DMSO zero; activation, % at 3 µM; 50% of 2,400 active; AID 651787, 2012;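 active = activation above the run cutoff, the mean activation over all tested wells plus 3 SD, cut at about 12% in these data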;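 also: 0% = DMSO wells and 100% = maximal ATP response on the peak over basal ratio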
# TAAR1 desensitize = TAAR1 desensitization by agonist hits, confirmation, counter-screen for TAAR1 agonist project, cell-based, fluorescence, tachyphylaxis. shares compounds with TAAR1 agonist. inhibition, % at 3 µM. AID 651951, 2012. CHO RD-HGA16 hTAAR1, Fluo-8 calcium, beta-PEA response inhibition. 46% of 2,400 active;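 active = inhibition above the run cutoff, the mean inhibition of all test compounds plus 3 SD, cut at about 49% in these data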;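 also: beta-PEA stimulus applied at its EC80; loss of beta-PEA calcium signal after compound pretreatment read as receptor desensitization; 0% = DMSO with beta-PEA at EC80 and 100% = DMSO alone without agonist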
# Ga16 nonsel ant = inhibition of ATP-evoked calcium response in CHO-Ga16 cells, counter-screen for TAAR1 agonist project, cell-based, fluorescence | shares compounds with TAAR1 agonist | CHO-Ga16 ATP-induced calcium, Fluo-8 fluorescence | inhibition, % at 3 µM | 39% of 2,400 active;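 active = inhibition above the plate's mean compound inhibition plus 3 SD, computed per plate, cut at about 22% in these data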;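 also: 0% = EC80 ATP with DMSO and 100% = DMSO wells without ATP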
# * marks the source's active call; other numbers are inactive results; · = not tested or not shown.
SMILES,OX1R antag-1,TAAR1 agonist,OX1R antag-2,TAAR1 antagonist,GPR7 antag,CHO parental Ca,OX1R Fluo8 conf,CHO Ca triplic,TAAR1 nonsel count,TAAR1 antag conf,Ga16 ag counter-1,TAAR1 ag count,others
O=[N+]([O-])c1ccc2c(c1)C(O)n1ncnc1S2 (stereo not drawn),107.9*,4.3,1.8,-3.7,-16.6,-0.8,·,·,·,·,·,·,OX1R HTRF confirm=37.3;CHO-K1 HTRF cnt=48.5*
Cc1ccc(OCC(=O)NNC(=S)NC(=O)C2CCCCC2)c(C)c1,9.3,·,-28.4,·,-6.4,-10.0,·,·,·,·,·,·,
CC(=O)c1cccc(NC(=O)c2ccc(N(Cc3ccccc3C)S(C)(=O)=O)cc2)c1,21.9,19.8,24.2,56.8*,6.4,2.1,22.0,6.5,36.7*,50.5*,11.9*,11.3,
COC(=O)[C@H](CC(C)C)NS(=O)(=O)N(Cc1ccccc1)[C@@H](CC(C)C)C(=O)OC,48.3*,6.1,48.6,19.7,·,-26.8,14.5,-12.1,·,·,·,·,OX1R HTRF confirm=53.6;CHO-K1 HTRF cnt=5.3
COc1ccc(-c2cn3c(C)c(C(=O)Nc4cccc(NC(C)=O)c4)sc3n2)cc1,23.8,14.7,30.1,50.2*,-6.6,14.6,12.4,-1.6,27.2*,46.6,12.8*,8.9,
CNC(=S)N(C1=NCC(c2ccc([N+](=O)[O-])cc2)S1)c1ccccc1 (stereo not drawn),29.6,-1.1,20.3,-8.0,1.7,11.7,-13.2,-11.0,·,·,·,·,
CC(Sc1nnnn1C)C(=O)Nc1cc(S(=O)(=O)N2CCCCC2)ccc1Cl (stereo not drawn),7.5,4.5,-32.5,-22.6,·,-15.2,·,·,·,·,·,·,
NS(=O)(=O)c1ccc(CCNCc2ccccc2OCc2ccc(Cl)cc2)cc1,8.5,13.2,-3.9,-3.1,23.0,3.8,·,·,·,·,·,·,
CSc1cccc(NC(=O)C2CCCN(S(=O)(=O)c3ccc(F)cc3)C2)c1 (stereo not drawn),84.0*,12.3,53.0*,56.0*,19.0*,-4.3,54.6*,-1.1,22.6*,33.0,4.3,1.7,OX1R HTRF confirm=78.9*;CHO-K1 HTRF cnt=2.5
CC1(C(=O)NS(=O)(=O)c2ccc(Cl)s2)CCN1C(=O)Cc1ccccc1Cl (stereo not drawn),·,0.6,·,7.2,·,·,·,·,·,·,·,·,
Cc1ccc(S(=O)(=O)N(CCCO)CC(O)CON=C2c3ccccc3-c3ccccc32)cc1 (stereo not drawn),72.8*,8.4,41.9*,24.5,-7.4,-6.2,26.1,-3.8,·,·,·,·,OX1R HTRF confirm=75.9*;CHO-K1 HTRF cnt=4.2
COc1ccc(N2CCN(c3ccc(NC(=O)NN)cc3)CC2)cc1,2.7,0.8,-9.4,-7.9,-13.8,-4.7,·,·,·,·,·,·,
CC1(C(=O)OCC(=O)Nc2nc(-c3ccc(F)c(F)c3)cs2)CC1(Cl)Cl (stereo not drawn),31.8,4.4,28.4,87.8*,6.9,18.1,14.3,-2.3,48.8*,76.0*,8.9,3.2,
CCOc1ccc(C(CC(=O)O)NC(=O)C2c3ccccc3Oc3ccccc32)cc1 (stereo not drawn),19.5,-0.4,-0.3,14.5,7.0,6.3,·,·,·,·,·,·,
COc1ccc(CNC(=O)C(c2ccc(C)o2)N(Cc2cccs2)C(=O)Cc2cccs2)cc1 (stereo not drawn),63.5,22.1,46.3*,87.2*,-4.6,13.1,9.4,-3.8,42.2*,68.4*,10.9,9.3,
